# BAP1 inh – inhibitors of human BAP1 deubiquitinase | Q92560 | AID 436 | 72,000 compounds, 0.48% hits | recombinant BAP1, Ub-AMC hydrolysis fluorescence kinetic; active compounds read low | calls only at 20 µM;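 active means activity remaining at or below 50% of control, provided the compound also passes the data quality filters; inactive means the rest, including low values that fail the filters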;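 further: 100% = DMSO wells rate and 0% = substrate alone blank rate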
# sEH activator – increases human soluble epoxide hydrolase activity; P34913; purified human sEH enzymatic activity, activator screen; activation, % at 2 µM; 91,000 compounds, 0.04% hits; in the data active means activation above about 37%
# sEH inhibitor – blocks human soluble epoxide hydrolase activity | P34913 | recombinant human sEH enzymatic activity assay | inhibition, % at 2 µM | 91,000 compounds, 0.34% hits | AID 707; in the data active means inhibition above about 80%
# AP ELISA ortho – alternative pathway complement inhibition, orthogonal assay. Human serum alternative complement pathway, LPS-coated ELISA, C3 deposition; tested in compound mixtures. inhibition, % at 5 µM. 62,000 compounds, 0.08% hits. AID 1235;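 active means inhibition above 30% in each of the two pooled mixtures holding the compound, so the lower value exceeds 30%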;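 further: 0% = serum in Mg-EGTA without compound and 100% = EDTA serum blank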
#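 Test system: human serum complement alternative pathway, C3 deposition onto LPS / Medium: Mg2+-EGTA GVB++ buffer containing human serum at 1:15 dilution / Probe or stimulus: Plate-bound LPS / Times: 1 h at 37 °C / Signal: ELISA with HRP anti-human C3 antibody, TMB substrate, absorbance 450 nm / Measure: percent inhibition / Repeats: two pool placements per compound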
# BAP1 inh conf – confirmation of human BAP1 enzyme inhibitors. 310 compounds, 8% hits. shares compounds with BAP1 inh. purified BAP1, Ub-ethyl ester hydrolysis, HPLC; active compounds read low. % of control activity, % at 20 µM;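 active means percent of control activity at or below 60%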
# The depositor's hits bear a star; i = inactive; · = no result shown; + = active, no number. Shown are actives, neighbours in structure and some others; about 0.57% of the full set was active somewhere.
SMILES,BAP1 inh,sEH activator,sEH inhibitor,AP ELISA ortho,BAP1 inh conf
O=C(Nc1cccnc1)c1c(O)c2c(n(Cc3ccccc3)c1=O)CCCC2,+,·,·,8,69
CNc1ccc2oc(C[C@H]3O[C@@]4(CC[C@H]3C)O[C@H]([C@H](C)C(=O)c3ccc[nH]3)[C@H](C)C[C@H]4C)nc2c1C(=O)O,+,·,·,·,·
CC(=O)Oc1ccc(C(=O)Nc2ccc(Cl)cc2C(=O)c2ccccc2)cc1,i,·,·,·,·
O=C(COc1ccc(Cl)cc1)Nc1ccc(Br)cc1C(=O)c1ccccc1,i,·,·,·,·
CCOC(=O)C(O)(c1ccc(NC(=O)NC2CCCCC2)cc1)C(F)(F)F (configuration not stated),·,-95,95*,·,·
COCCOC(=O)c1c(N)n(Cc2ccco2)c2nc3ccccc3nc12,·,0,2,·,145
Nc1nn[nH]n1,i,·,·,·,·
CCCCn1c(=O)c(C(=O)NCc2ccncc2)c(O)c2ccccc21,+,-10,8,-7,141
COC(=O)c1cc2c(cn1)[nH]c1ccccc12,+,·,·,·,·
O=C(Nc1ccncc1)c1c(O)c2ccccc2n(Cc2ccccc2)c1=O,i,·,·,·,·
O=C(Nc1ccc(Cl)cc1C(=O)c1ccccc1Cl)c1ccc([N+](=O)[O-])s1,i,·,·,·,·

# Screening data from PubChem.
